Tested on: Fibroblast
Assay: Multiplex assay against human fibroblast
Format: toxicity, cell-based
Method in brief: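 Per cents of healthy-nucleus cells form the tubulin, mitochondrial-mass and membrane-permeability phenotype values. Live cells were stained at seeding with Hoechst33342, BioTracker Green Microtubule Cytoskeleton Dye, MitoTracker Red and Annexin V Alexa Fluor 680. After compound addition they were imaged on a CQ1 microscope at 37°C and 5% CO2, and CellPathfinder machine-learning gating split them into Hoechst high-intensity objects or normal cells, normal cells into healthy, pyknosed or fragmented nuclei, and pyknosed cells into mitotic or apoptotic.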

[1] = 12 h, 1 µM, compound concentration 1 uM, replicate 1
[2] = 12 h, 1 µM, compound concentration 1 uM, replicate 2
[3] = 12 h, 10 µM, compound concentration 10 uM, replicate 1
[4] = 12 h, 10 µM, compound concentration 10 uM, replicate 2
[5] = 24 h, 1 µM, compound concentration 1 uM, replicate 1
[6] = 24 h, 1 µM, compound concentration 1 uM, replicate 2
[7] = 24 h, 10 µM, compound concentration 10 uM, replicate 1
[8] = 24 h, 10 µM, compound concentration 10 uM, replicate 2
[9] = 48 h, 1 µM, compound concentration 1 uM, replicate 1
[10] = 48 h, 1 µM, compound concentration 1 uM, replicate 2
[11] = 48 h, 10 µM, compound concentration 10 uM, replicate 1
[12] = 48 h, 10 µM, compound concentration 10 uM, replicate 2

For `CN(C)C(=O)Cn1cc(-c2ccc(-c3cncc4ccccc34)cc2)cn1`, the “Population Apoptotic (%)” value [1] was 47%, the “Population Fragmented Nuclei (%)” value [1] was 10% and the “Population Healthy Nuclei (%)” value [1] was 72%. For the same compound, the “Population Hoechst High Intensity Objects (%)” value [1] was 0%, the “Population Membrane Permeable-Phenotype (%)” value [1] was 0% and the “Population Mitochondria Different-Phenotype (%)” value [1] was 5%. For the same compound, the “Population Mitotic Cells (%)” value [1] was 52%, the “Population Normal (%)” value [1] was 100% and the “Population Pyknosed Nuclei (%)” value [1] was 16%. The “Population Tubulin-Different-Phenotype (%)” value [1] was 31%, the “Total Cell Count” value [1] was 139 and the “Population Apoptotic (%)” value [2] was 32%. For the same compound, the “Population Fragmented Nuclei (%)” value [2] was 33%, the “Population Healthy Nuclei (%)” value [2] was 46% and the “Population Hoechst High Intensity Objects (%)” value [2] was 5%. For the same compound, the “Population Membrane Permeable-Phenotype (%)” value [2] was 5%, the “Population Mitochondria Different-Phenotype (%)” value [2] was 2% and the “Population Mitotic Cells (%)” value [2] was 67%. For the same compound, the “Population Normal (%)” value [2] was 94%, the “Population Pyknosed Nuclei (%)” value [2] was 20% and the “Population Tubulin-Different-Phenotype (%)” value [2] was 54%. For the same compound, the “Total Cell Count” value [2] was 161, the “Population Apoptotic (%)” value [3] was 33% and the “Population Fragmented Nuclei (%)” value [3] was 13%. For the same compound, the “Population Healthy Nuclei (%)” value [3] was 69%, the “Population Hoechst High Intensity Objects (%)” value [3] was 4% and the “Population Membrane Permeable-Phenotype (%)” value [3] was 1%. The “Population Mitochondria Different-Phenotype (%)” value [3] was 12%, the “Population Mitotic Cells (%)” value [3] was 66% and the “Population Normal (%)” value [3] was 95%. For the same compound, the “Population Pyknosed Nuclei (%)” value [3] was 16%, the “Population Tubulin-Different-Phenotype (%)” value [3] was 52% and the “Total Cell Count” value [3] was 113. The “Population Fragmented Nuclei (%)” value [4] was 40%, the “Population Healthy Nuclei (%)” value [4] was 42% and the “Population Hoechst High Intensity Objects (%)” value [4] was 9%. The “Population Membrane Permeable-Phenotype (%)” value [4] was 18%, the “Population Mitochondria Different-Phenotype (%)” value [4] was 5% and the “Population Normal (%)” value [4] was 90%. For the same compound, the “Population Tubulin-Different-Phenotype (%)” value [4] was 81%, the “Total Cell Count” value [4] was 98 and the “Population Apoptotic (%)” value [5] was 47%. The “Population Fragmented Nuclei (%)” value [5] was 12%, the “Population Healthy Nuclei (%)” value [5] was 73% and the “Population Hoechst High Intensity Objects (%)” value [5] was 5%. For the same compound, the “Population Membrane Permeable-Phenotype (%)” value [5] was 0%, the “Population Mitochondria Different-Phenotype (%)” value [5] was 3% and the “Population Mitotic Cells (%)” value [5] was 52%. The “Population Normal (%)” value [5] was 94%, the “Population Pyknosed Nuclei (%)” value [5] was 14% and the “Population Tubulin-Different-Phenotype (%)” value [5] was 37%. For the same compound, the “Total Cell Count” value [5] was 137, the “Population Apoptotic (%)” value [6] was 48% and the “Population Fragmented Nuclei (%)” value [6] was 40%. For the same compound, the “Population Healthy Nuclei (%)” value [6] was 38%, the “Population Membrane Permeable-Phenotype (%)” value [6] was 7% and the “Population Mitochondria Different-Phenotype (%)” value [6] was 5%. The “Population Mitotic Cells (%)” value [6] was 51%, the “Population Pyknosed Nuclei (%)” value [6] was 20% and the “Population Tubulin-Different-Phenotype (%)” value [6] was 61%. For the same compound, the “Total Cell Count” value [6] was 156, the “Population Apoptotic (%)” value [7] was 50% and the “Population Fragmented Nuclei (%)” value [7] was 20%. The “Population Healthy Nuclei (%)” value [7] was 62%, the “Population Hoechst High Intensity Objects (%)” value [7] was 8% and the “Population Membrane Permeable-Phenotype (%)” value [7] was 0%. The “Population Mitochondria Different-Phenotype (%)” value [7] was 12%, the “Population Mitotic Cells (%)” value [7] was 50% and the “Population Normal (%)” value [7] was 91%. The “Population Pyknosed Nuclei (%)” value [7] was 17%, the “Population Tubulin-Different-Phenotype (%)” value [7] was 59% and the “Total Cell Count” value [7] was 113. For the same compound, the “Population Apoptotic (%)” value [8] was 41%, the “Population Fragmented Nuclei (%)” value [8] was 41% and the “Population Healthy Nuclei (%)” value [8] was 43%. The “Population Hoechst High Intensity Objects (%)” value [8] was 5%, the “Population Membrane Permeable-Phenotype (%)” value [8] was 11% and the “Population Mitochondria Different-Phenotype (%)” value [8] was 8%. The “Population Mitotic Cells (%)” value [8] was 58%, the “Population Normal (%)” value [8] was 94% and the “Population Pyknosed Nuclei (%)” value [8] was 15%. For the same compound, the “Population Tubulin-Different-Phenotype (%)” value [8] was 85%, the “Total Cell Count” value [8] was 85 and the “Population Apoptotic (%)” value [9] was 76%. The “Population Fragmented Nuclei (%)” value [9] was 21%, the “Population Healthy Nuclei (%)” value [9] was 65% and the “Population Hoechst High Intensity Objects (%)” value [9] was 6%. The “Population Membrane Permeable-Phenotype (%)” value [9] was 3%, the “Population Mitochondria Different-Phenotype (%)” value [9] was 8% and the “Population Mitotic Cells (%)” value [9] was 23%. The “Population Normal (%)” value [9] was 93%, the “Population Pyknosed Nuclei (%)” value [9] was 12% and the “Population Tubulin-Different-Phenotype (%)” value [9] was 57%. For the same compound, the “Total Cell Count” value [9] was 144, the “Population Apoptotic (%)” value [10] was 44% and the “Population Fragmented Nuclei (%)” value [10] was 36%. The “Population Healthy Nuclei (%)” value [10] was 40%, the “Population Hoechst High Intensity Objects (%)” value [10] was 7% and the “Population Membrane Permeable-Phenotype (%)” value [10] was 5%. For the same compound, the “Population Mitochondria Different-Phenotype (%)” value [10] was 7%, the “Population Mitotic Cells (%)” value [10] was 55% and the “Population Normal (%)” value [10] was 92%. For the same compound, the “Population Pyknosed Nuclei (%)” value [10] was 22%, the “Population Tubulin-Different-Phenotype (%)” value [10] was 77% and the “Total Cell Count” value [10] was 141. The “Population Apoptotic (%)” value [11] was 72%, the “Population Fragmented Nuclei (%)” value [11] was 24% and the “Population Healthy Nuclei (%)” value [11] was 54%. For the same compound, the “Population Hoechst High Intensity Objects (%)” value [11] was 9%, the “Population Membrane Permeable-Phenotype (%)” value [11] was 0% and the “Population Mitochondria Different-Phenotype (%)” value [11] was 20%. The “Population Mitotic Cells (%)” value [11] was 27%, the “Population Normal (%)” value [11] was 90% and the “Population Pyknosed Nuclei (%)” value [11] was 20%. For the same compound, the “Population Tubulin-Different-Phenotype (%)” value [11] was 55%, the “Total Cell Count” value [11] was 117 and the “Population Apoptotic (%)” value [12] was 12%. The “Population Fragmented Nuclei (%)” value [12] was 47%, the “Population Healthy Nuclei (%)” value [12] was 44% and the “Population Hoechst High Intensity Objects (%)” value [12] was 0%. For the same compound, the “Population Membrane Permeable-Phenotype (%)” value [12] was 8%, the “Population Mitochondria Different-Phenotype (%)” value [12] was 13% and the “Population Mitotic Cells (%)” value [12] was 87%. For the same compound, the “Population Normal (%)” value [12] was 99%, the “Population Pyknosed Nuclei (%)” value [12] was 7% and the “Population Tubulin-Different-Phenotype (%)” value [12] was 73%. The “Total Cell Count” value [12] was 102.

From ChEMBL document CHEMBL5058577, “EUbOPEN Chemogenomics Library 2 (Multiplex)” (2022)
